The results in this text go back to PubChem BioAssay.

Activity calls are given as the source filed them.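 How the source made its calls, unless noted: active means fluorescence slope after compound addition differing from the mean of all tested samples at 99.7% confidence, mostly higher but some lower; inactive means the rest.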

Test [1] is described as follows: inhibitors of TNFa-induced NFkB p65 translocation, primary screen, imaging, HUVEC, MLSMR starter and 10KST1 sets (AID 438;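 active means inhibition above 20% together with a positive visual image hit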;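 further: compound added about 3h40 before a 20 min TNFalpha stimulation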;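 on inhibition: signal is the nuclear over cytoplasmic p65 intensity ratio per well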). The note with it: HUVEC TNFa-induced p65 nuclear translocation; cell count: measured here: nuclei count (cytotoxicity indicator), at 2.08 µM; inhibition: at 2 µM, stronger effect = higher value, 0% TNFa-plus-vehicle, 100% no-TNFa wells.
Test [2] is described as follows: inhibitors of mutant huntingtin aggregation, primary screen, imaging, exon1htt(103Q)mCFP cells, high-content imaging (AID 483;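 active means visual image review flags a hit and inhibition of aggregation exceeds 20%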;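 further: compound exposure lasted 3 days before fixation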;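 on nuclei count: percent of the per-plate median nuclei count of sample wells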). The note with it: exon1htt(103Q)mCFP cell line, aggregate imaging, at 2 µM; inhibition of aggregation: stronger effect = higher value; nuclei count: measured here: cell count, toxicity.
Test [3] can be described thus: inhibitors of E-selectin induction by TNFa, primary screen, imaging, HUVEC, immunofluorescence, MLSMR starter and 10KST1 sets (AID 487;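 active means visually confirmed hit in the image check and inhibition above 20%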;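 on inhibition: signal is fraction of cell area covered by stained E-selectin grains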;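 on nuclei count: 100% = median nuclei count of all wells on the same plate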). The note with it: HUVEC TNFalpha-induced E-selectin immunofluorescence imaging, at 2 µM; inhibition: stronger effect = higher value; nuclei count: measured here: cell number, toxicity.
Test [4] addresses Voltage-gated potassium channel subunit beta-2 (Rattus norvegicus) (UniProt P62483). Put plainly: KvBeta enzyme negative modulators, primary screen, biochemical, NADPH fluorescence (AID 622;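 active means fluorescence slope higher than the sample average by over 3 SD, cut at about -0.22 in these data, passing the limit was not always enough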;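 further: slope of raw intensity against log time taken from 70 to 1610 s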). The note with it: recombinant KvBeta, 4-cyanobenzaldehyde reduction, at 10 µM, stronger effect = higher value.
The target is the same in test [5]. Put plainly: KvBeta positive modulators, primary screen, biochemical, NADPH fluorescence (AID 623;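 active means NADPH fluorescence slope more negative than the mean of all samples by about 3 SD, 99.7% confidence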;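 further: fluorescence intensity change per second fitted from 20 to 320 s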). The note with it: Recombinant KvBeta, NADPH fluorescence decrease slope, 10 min; at 10 µM; stronger effect = lower value.
The target of test [6] is Muscarinic acetylcholine receptor M4 (Homo sapiens) (UniProt P08173). In words: compounds altering M4/GIRK thallium flux, either direction, primary screen, M4 allosteric agonist project, cell-based, HEK293 M4/GIRK, BTC-AM (AID 625).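 Further: thallium influx through GIRK channels coupled to M4 in HEK293 cells with BTC-AM dye.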 The note with it: at 10 µM, actives lie on both sides. Summed up:
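assay system = HEK293 cells with M4 receptor and GIRK channels | medium = pH 7.3 thallium assay buffer | doses = 10 µM final, single point | timing = cells overnight at 37 °C, BTC-AM loading 1 h, reads 2 min total | signal = BTC-AM fluorescence, 1 Hz kinetic reads | read-out = post-addition slope, 15–24 s, of baseline-normalized fluorescence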

Test [7] in a line: inhibitors of Sendai virus-induced IRF3 signaling, primary screen, TLR/RLR signaling modifier project, cell-based, Sendai virus stimulus, luciferase, 10K MLSCN set (AID 602276;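 active means inhibition at or above 50% at 10 µM; inactive means inhibition below 50%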;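 further: firefly luciferase from ISG56 promoter only with Renilla not read in this screen; 0% = Sendai virus plus DMSO and 100% = medium plus DMSO without virus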). The note with it: HEK293 RL24 IRF3 luciferase reporter, at 10 µM, stronger effect = higher value.
Test [8] can be described thus: inhibitors of poly I:C-induced TLR3 signaling, primary screen, cell-based, poly I:C stimulus, luciferase, 10K MLSCN set (AID 602277;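 active means inhibition of the reporter signal at or above 50%; inactive means inhibition below 50%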). The note with it: HEK293-TLR3 RL24 IRF3 luciferase reporter, at 10 µM, stronger effect = higher value.

Chain of Voltage-gated potassium channel subunit beta-2 (Rattus norvegicus) (P62483 whole entry, looked up): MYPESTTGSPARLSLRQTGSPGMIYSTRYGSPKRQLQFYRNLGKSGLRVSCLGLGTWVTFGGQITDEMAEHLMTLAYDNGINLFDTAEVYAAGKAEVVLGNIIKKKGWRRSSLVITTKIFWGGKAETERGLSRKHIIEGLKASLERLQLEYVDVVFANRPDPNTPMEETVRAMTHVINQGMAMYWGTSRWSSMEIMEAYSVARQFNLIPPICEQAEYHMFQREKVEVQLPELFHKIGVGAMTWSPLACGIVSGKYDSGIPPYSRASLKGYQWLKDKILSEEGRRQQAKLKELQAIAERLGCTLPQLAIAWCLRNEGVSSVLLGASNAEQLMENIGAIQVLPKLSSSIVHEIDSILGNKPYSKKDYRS
Chain of Muscarinic acetylcholine receptor M4 (Homo sapiens) (P08173 whole entry, looked up): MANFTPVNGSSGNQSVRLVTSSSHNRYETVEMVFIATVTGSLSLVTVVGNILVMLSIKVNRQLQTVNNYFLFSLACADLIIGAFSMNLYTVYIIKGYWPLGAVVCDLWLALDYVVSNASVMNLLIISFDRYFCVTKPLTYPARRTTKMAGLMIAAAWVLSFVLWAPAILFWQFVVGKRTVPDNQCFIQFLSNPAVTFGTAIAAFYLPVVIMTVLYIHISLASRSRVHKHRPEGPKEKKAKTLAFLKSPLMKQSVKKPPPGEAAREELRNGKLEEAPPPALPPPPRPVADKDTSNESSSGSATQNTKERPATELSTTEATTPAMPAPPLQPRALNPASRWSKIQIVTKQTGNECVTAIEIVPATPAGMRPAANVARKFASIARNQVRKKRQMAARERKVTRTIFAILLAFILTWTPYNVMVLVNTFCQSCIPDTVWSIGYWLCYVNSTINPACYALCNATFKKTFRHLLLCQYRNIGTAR

For the compound `Cc1cccc2cc(C#N)c(NCCNC(=O)NC3CCCCC3)nc12`, the cell count in test [1] is 463. Further, the inhibition is -5.1% (inactive) in test [1], -40.3% (inactive) in test [3], -2.87% (inactive) in test [7] and 1.15% (inactive) in test [8]. In addition, the inhibition of aggregation in test [2] was -41% (inactive). Further, the nuclei count stood at 85.8% in test [2] and 176% in test [3]. Moreover, the fluorescence slope is -0.471 (inactive) in test [4] and 0.00443 (inactive) in test [6]. The NADPH fluorescence slope in test [5] is -0.000184 (inactive).

Take `Cc1cccc2cc(CN(Cc3nnnn3C3CCCC3)C3CCCCC3)c(=O)[nH]c12`: the cell count in test [1] was 349. Also, the inhibition in test [1] was 5.8% (inactive); in test [3] it was -44% (inactive); in test [7], 7.22% (inactive); in test [8], 21.3% (inactive). The inhibition of aggregation in test [2] is -3.3% (inactive). For the same compound, the nuclei count came to 99.1% in test [2] and 106% in test [3]. Also, the fluorescence slope in test [4] was -0.466 (inactive); in test [6], 0.00597 (inactive). Further, in test [5], the NADPH fluorescence slope was 4.8e-05 (inactive).

Regarding `CS(=O)(=O)N1CCN(CC2CC3C=CC2C3)CC1` (centres undefined), the cell count in test [1] was found to be 367. Further, the inhibition is -3% (inactive) in test [1], -18.9% (inactive) in test [3], 14.1% (inactive) in test [7] and 25.1% (inactive) in test [8]. In addition, the inhibition of aggregation in test [2] is -5.6% (inactive). The results for the nuclei count in test [2] and in test [3] were 94.8% and 123%, respectively. For the same compound, the fluorescence slope is -0.199 (inactive) in test [4] and 0.00684 (inactive) in test [6]. For the same compound, in test [5], the NADPH fluorescence slope was -2e-05 (inactive).

With `CCn1cc(C(=O)N2CCCC2)c(=O)c2cc(S(=O)(=O)N3CCOCC3)ccc21`, in test [1], the cell count stood at 542. Besides, the inhibition in test [1] was -1% (inactive); in test [3], 14.8% (inactive); in test [7] it was 1.49% (inactive); in test [8], 12.8% (inactive). The inhibition of aggregation in test [2] is -13.1% (inactive). Moreover, the nuclei count came out at 100% in test [2] and 113% in test [3]. Moreover, the fluorescence slope is -0.427 (inactive) in test [4] and 0.00706 (inactive) in test [6]. In addition, the NADPH fluorescence slope in test [5] is -7.4e-05 (inactive).

Take `Cc1ccccc1NC(=O)C1CCC(C)(C(=O)O)C1(C)C` (centres undefined): the cell count in test [1] was determined as 485. Besides, the inhibition in test [1] was 3.5% (inactive); in test [3], -269% (inactive); in test [7], -5.54% (inactive); in test [8], 8.98% (inactive). For the same compound, the inhibition of aggregation in test [2] is 1.6% (inactive). Further, the nuclei count in test [2] is 94.4%; in test [3], 109%. The fluorescence slope in test [4] was -0.581 (inactive); in test [6], 0.00574 (inactive). Also, the NADPH fluorescence slope in test [5] was 1.1e-05 (inactive).

With `O=C(NCc1ccco1)c1noc2c1CCCCC2`, the cell count in test [1] worked out at 245. The inhibition in test [1] is 1.3% (inactive); in test [3], -32.5% (inactive); in test [7] it was -4% (inactive); in test [8], -51.6% (inactive). Also, the inhibition of aggregation in test [2] was 1.9% (inactive). In addition, the nuclei count came out at 103% in test [2] and 117% in test [3]. In addition, the fluorescence slope in test [4] was -0.549 (inactive); in test [6] it was 0.00608 (inactive). Moreover, the NADPH fluorescence slope in test [5] is -2.4e-05 (inactive).

For the compound `CC1CCN(C(=O)C2CCN(S(=O)(=O)c3cnc[nH]3)CC2)CC1`, the cell count in test [1] worked out at 464. The inhibition in test [1] was 2.5% (inactive); in test [3], -170% (inactive); in test [7], 15.5% (inactive); in test [8] it was 19.2% (inactive). In test [2], the inhibition of aggregation was 22% (inactive). For the same compound, the results for the nuclei count in test [2] and in test [3] were 90.5% and 116%, respectively. Moreover, the fluorescence slope in test [4] is -0.553 (inactive); in test [6], 0.00577 (inactive). The NADPH fluorescence slope in test [5] was -1.4e-05 (inactive).

With `COc1ccc2c(c1)CCc1c(C(=O)N3CCCc4ccccc43)noc1-2`, the cell count in test [1] stood at 419. Also, the inhibition was -4.5% (inactive) in test [1], -32.7% (inactive) in test [3], -24% (inactive) in test [7] and -75% (inactive) in test [8]. Further, the inhibition of aggregation in test [2] is 17.4% (inactive). The nuclei count in test [2] came to 69.7%; in test [3], 108%. Moreover, the fluorescence slope in test [4] was -0.459 (inactive); in test [6], 0.00416 (inactive). Moreover, the NADPH fluorescence slope in test [5] is -0.000351 (inactive).

`CCc1nnc(NC(=O)C2CCN(c3nccc(C)n3)CC2)s1`: in test [1], the cell count was found to be 533. The inhibition in test [1] is 0.5% (inactive); in test [3], -13.3% (inactive); in test [7], 11% (inactive); in test [8] it was 14.7% (inactive). Moreover, the inhibition of aggregation in test [2] was 0.2% (inactive). Further, the nuclei count stood at 103% in test [2] and 96.9% in test [3]. The figures for the fluorescence slope in test [4] and in test [6] were -0.317 (inactive) and 0.00544 (inactive), respectively. Besides, the NADPH fluorescence slope in test [5] is -3.6e-05 (inactive).

For the compound `Cc1ccccc1-c1nc2ccccc2c(=O)n1C1CCS(=O)(=O)C1` (centres undefined), the cell count in test [1] was 368. For the same compound, the inhibition was 3.8% (inactive) in test [1], -4.7% (inactive) in test [3], 21% (inactive) in test [7] and 31% (inactive) in test [8]. Also, the inhibition of aggregation in test [2] is -7.2% (inactive). The nuclei count in test [2] was found to be 110%; in test [3], 102%. The figures for the fluorescence slope in test [4] and in test [6] were -0.614 (inactive) and 0.00582 (inactive), respectively. The NADPH fluorescence slope in test [5] was 9.6e-06 (inactive).

For the compound `Cc1cc(C)n2nc3nc(N4CCCCC4)nc(-c4ccco4)c3c2n1`, in test [1], the cell count is 315. For the same compound, the inhibition in test [1] is -2.2% (inactive); in test [3], -260% (inactive); in test [7] it was 12.6% (inactive); in test [8], 2.12% (inactive). Moreover, the inhibition of aggregation in test [2] is -24.4% (inactive). Further, the values for the nuclei count in test [2] and in test [3] were 105% and 86.7%, respectively. Also, the fluorescence slope in test [4] is -0.433 (inactive); in test [6], 0.00465 (inactive). Besides, the NADPH fluorescence slope in test [5] is 1e-05 (inactive).

In the case of `COc1ccc(-c2nn(-c3ccccc3)cc2/C=N/n2cnnc2)cc1OC`, the cell count in test [1] is 737. Further, the inhibition is 0.7% (inactive) in test [1], -74.5% (inactive) in test [3], 1.15% (inactive) in test [7] and 1.32% (inactive) in test [8]. In addition, the inhibition of aggregation in test [2] was -17.1% (inactive). Further, the nuclei count in test [2] was found to be 100%; in test [3], 108%. Moreover, the figures for the fluorescence slope in test [4] and in test [6] were -0.464 (inactive) and 0.00596 (inactive), respectively. In addition, in test [5], the NADPH fluorescence slope is -6.1e-05 (inactive).

Regarding `COC(=O)c1cc(Br)c(=O)n(CCN2CCOCC2)c1`, the cell count in test [1] stood at 563. In addition, the inhibition in test [1] was 5.4% (inactive); in test [3] it was 5.8% (inactive); in test [7], 13% (inactive); in test [8], 20.6% (inactive). Also, in test [2], the inhibition of aggregation is 1.7% (inactive). Also, the nuclei count worked out at 96.1% in test [2] and 104% in test [3]. For the same compound, the fluorescence slope in test [4] is -0.43 (inactive); in test [6] it was 0.00578 (inactive). Moreover, the NADPH fluorescence slope in test [5] is -6.4e-05 (inactive).

For `CCC(=O)N1CCc2cc(S(=O)(=O)CCC(=O)Nc3nc(C)cs3)ccc21`, the cell count in test [1] worked out at 606. Besides, the inhibition in test [1] is 5.7% (inactive); in test [3], -144% (inactive); in test [7] it was 19.2% (inactive); in test [8] it was 21.5% (inactive). The inhibition of aggregation in test [2] was 9.7% (inactive). The nuclei count in test [2] was determined as 95.8%; in test [3], 158%. Moreover, the fluorescence slope in test [4] is -0.439 (inactive); in test [6] it was 0.00524 (inactive). In test [5], the NADPH fluorescence slope is 7.6e-05 (inactive).
